Compound activity from PubChem BioAssay.
SENP8 block-1 – SENP8 protease inhibition | AID 2540 | inhibition, % at 10 µM | purified SENP8, Z-RLRGG-aminoluciferin cleavage, luminescence | actives 1.2% (n = 330,000); in the data active = inhibition above about 50%
SENP8 block-2 – inhibitors of human SENP8 protease. actives 0.64% (n = 360,000). inhibition, % at 20 µM. Q96LD8. recombinant SENP8, Nedd8 substrate fluorescence; in the data active = inhibition mostly above about 40%, no sharp cut-off; inactive = mostly below about 27%
SENP1 inh – inhibitors of human SENP1 SUMO protease catalytic domain; actives 0.21% (n = 360,000); recombinant SENP1 catalytic domain, CyPet-SUMO1-YPet FRET cleavage; Q9P0U3; AID 624204; inhibition, % at 10 µM;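 active = inhibition at least 30% at 10 µM, raw YFP signal under a set limit, fluorescence ratio 0.5 to 1.5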
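Test system: human SENP1 catalytic domain; medium: Tris pH 8 buffer plus EDTA, NaCl, BME, BSA, NP40, catalase; incubation: 50 min reaction at room temperature; technique: FRET, CFP and YFP emission; controls: no-enzyme low control and enzyme-plus-DMSO high control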
Platelet DG rel – platelet dense granule release activity; human platelet-rich plasma, SFLLRN dense granule ATP release, luminescence; inhibition, %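 (compounds screened at 7.5 µM in platelet-rich plasma)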; actives 0.22% (n = 300,000);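 active = mean replicate score, as percent of positive control, at or above 50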
SENP7 inh – blocks the human protease SENP7; Q9BQF6; recombinant SENP7, Z-RLRGG-aminoluciferin luminescence, 40 min; inhibition, % at 5 µM; actives 1.5% (n = 330,000);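 active = inhibition above about 50% at the single test dose, limit read from the data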
SENP6 inh – SENP6 protease inhibition; Q9GZR1; Recombinant SENP6 catalytic domain, aminoluciferin luminescence; inhibition, % at 10 µM; actives 1.8% (n = 330,000); AID 2599;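 active = inhibition above about 50% at the single tested dose, limit read from the data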
Target sequence (Q9GZR1 628-1112 limits assumed): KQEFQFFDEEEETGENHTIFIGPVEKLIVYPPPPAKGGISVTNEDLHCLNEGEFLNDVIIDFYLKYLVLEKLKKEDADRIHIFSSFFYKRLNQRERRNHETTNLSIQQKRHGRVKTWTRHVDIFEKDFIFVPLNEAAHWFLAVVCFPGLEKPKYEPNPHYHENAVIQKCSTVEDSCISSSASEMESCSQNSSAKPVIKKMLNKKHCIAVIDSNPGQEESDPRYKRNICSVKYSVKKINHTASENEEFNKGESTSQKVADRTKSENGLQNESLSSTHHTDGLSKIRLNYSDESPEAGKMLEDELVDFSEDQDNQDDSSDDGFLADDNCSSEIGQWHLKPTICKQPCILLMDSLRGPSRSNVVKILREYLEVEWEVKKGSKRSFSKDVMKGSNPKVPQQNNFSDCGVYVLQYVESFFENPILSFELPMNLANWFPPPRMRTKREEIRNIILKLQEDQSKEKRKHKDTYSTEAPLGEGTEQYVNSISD
SENP8 conf – confirmation of human SENP8 protease inhibitors; shares compounds with SENP7 inh; Recombinant SENP8, Z-RLRGG-aminoluciferin luminescence, 60 min; inhibition, % at 12.5 µM; actives 40% (n = 6,200);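 active = mean inhibition across replicates above about 50%, limit read from the data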
SENP6 confirm – human SENP6 inhibition, confirmed. shares compounds with SENP7 inh. recombinant SENP6, Z-RLRGG-aminoluciferin luminescence. inhibition, % at 12.5 µM. actives 58% (n = 6,200)
SENP7 conf – confirmation of human SENP7 protease inhibitors. shares compounds with SENP7 inh. recombinant SENP7, Z-RLRGG-aminoluciferin luminescence, 40 min. actives 69% (n = 6,200). inhibition, % at 12.5 µM. AID 488917
Casp3 select – inhibits human caspase-3 in SENP selectivity test. shares compounds with SENP7 inh. inhibition, % at 12.5 µM. purified caspase-3, Z-DEVD-aminoluciferin luminescence, 60 min. actives 60% (n = 6,200);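 active = mean inhibition above about 50%, limit read from the data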
Luc interf – counter-screen for SENP inhibitors: luminescence interference | inhibition, % at 12.5 µM | Pre-incubated SENP8/Z-RLRGG-aminoluciferin, luciferase luminescence interference | shares compounds with SENP7 inh | actives 39% (n = 6,200);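 active = mean inhibition above about 50% when retested at one dose, limit read from the data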
A number is an active result; 0 = inactive; - = no result shown. Sampled rows, rich in hits. Any-hit rate of the full collection: about 2.6%.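 Rule for the calls, unless noted: active = mean inhibition above about 50% in the one-dose retest (limit read from the data); inactive = the rest.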

SMILES	SENP8 block-1	SENP8 block-2	SENP1 inh	Platelet DG rel	SENP7 inh	SENP6 inh	SENP8 conf	SENP6 confirm	SENP7 conf	Casp3 select	Luc interf
Cn1nc(C(F)(F)F)c(CO)c1Sc1ccc(F)cc1	0	0	0	0	0	0	-	-	-	-	-
Cc1ccc(-c2cc(-c3ccccc3)nc(N/N=C/c3cccnc3)n2)cc1	0	0	0	0	0	0	-	-	-	-	-
CC(C)N1C(=O)S/C(=C\c2ccc(-c3ccc(Cl)c(C(=O)O)c3)o2)C1=O	86.4	0	0	0	77.3	91.2	94.1	93.7	98.7	0	89.5
COCCNC(=O)c1cc2nc3c(c(C(F)(F)F)n2n1)CCc1ccccc1-3	0	0	0	0	0	0	-	-	-	-	-
Cc1ccccc1OCC(=O)OCC(=O)c1c[nH]c2ccccc12	0	0	0	-	0	0	-	-	-	-	-
O=C1Nc2cnc(Cl)nc2Nc2ccccc21	-	0	0	-	-	-	-	-	-	-	-
COc1cccc(NC(=O)c2csc3c2CCCC3)c1	54.1	0	0	0	62.2	68.3	58.7	59.3	87.0	0	0
CNC(=O)c1ccc(-c2sc3nc(N4CCOCC4)c4c(c3c2N)CCCC4)o1	0	0	0	0	0	55	0	0	0	0	0
Oc1cccc(-c2ccc3nccn3c2)c1	-	0	0	-	-	-	-	-	-	-	-
O=C(Nc1cccc(Cl)c1)c1ccc(OC(=S)N2CCOCC2)cc1	0	0	0	0	78.5	0	0	0	77.6	0	0
CC(C)c1ccc(OCc2ccc(C(=O)NN3CCN(C)CC3)o2)cc1	0	0	0	0	0	0	-	-	-	-	-
CN(CC(=O)Nc1ccccc1Cl)C(=O)COC(=O)c1ccc([N+](=O)[O-])s1	69	0	0	-	0	70	78	85	0	0	0
Cc1ccc(C(=O)c2ccc(C)cc2)cc1	0	0	0	0	0	0	-	-	-	-	-
Cc1ccc(C(=O)Nc2ccc(NC(=O)c3ccc(C)o3)cc2)o1	0	0	0	0	0	0	-	-	-	-	-
Nc1c(Cl)cc2c(c1Oc1ccccc1)C(=O)c1ccccc1C2=O	0	0	70	0	0	58	0	0	0	0	0
Cc1ccc(C(=O)Nc2cccc3cccnc23)cc1C	51	0	0	0	63	69	0	63	86	0	0
CC1=CC(c2ccccc2)=Nc2ccc(C)cc2N1	0	0	0	0	0	60	55	0	66	81	80
FC(F)Oc1ccc(NC(=S)N2CCc3ccccc32)cc1	0	0	0	0	0	50	0	0	0	0	0
NC(=S)Nc1cccc2cccnc12	0	0	0	0	0	0	-	-	-	-	-
CC(=O)Nc1ccc2nc(NC(=O)c3cccs3)sc2c1	83.1	0	0	86.3	91.5	92.8	56.5	87.4	93.1	90.4	0
Cc1ccc(C)c(S(=O)(=O)N2CCN(C(=O)CCCc3c[nH]c4ccccc34)CC2)c1	0	0	0	0	0	0	-	-	-	-	-
O=C(Cn1ccc(NC(=O)OCc2ccccc2)nc1=O)NCCN1CCOCC1	0	0	0	-	0	0	-	-	-	-	-
Cc1ccc(-n2c(SCC(N)=O)nc3c(oc4ccccc43)c2=O)cc1	0	0	0	0	0	0	-	-	-	-	-
c1ccc(-c2noc(-c3cccnc3)n2)nc1	0	0	0	0	57	0	51	0	78	85	58
Clc1ccccc1-c1nc(-c2cccnc2)no1	64.5	0	0	0	80.9	83.7	0	72.4	92.7	76.9	64.0
